Assay results from different studies.
Target: Casein kinase I isoform delta (CSNK1D, Homo sapiens, UniProt P48730)

SMILES	read-out	action	technique	tested at	quantity	result
Cc1nn(C)cc1-c1nc2c(N3CCN(Cc4ccc(Cl)cc4)CC3)c(Cl)cnc2[nH]1	binding		competition with immobilised ligand	1 µM	remaining binding	100%
CC(C)(C)c1cc(C=C(C#N)C#N)cc(Br)c1O	enzyme activity	inhibitor		0.5 µM	remaining activity	85.5%
Cn1cc(-c2cccc(N3CCc4c(sc5c4CC(C)(C)C5)C3=O)c2CO)cc(Nc2ccncn2)c1=O	enzyme activity	inhibitor		1 µM	inhibition	0%
Nc1ncc(-c2nc(N3CCOCC3)nc(N3CCOCC3)n2)c(C(F)F)n1	binding		competition with immobilised ligand	10 µM	remaining binding	90%
Cn1cncc1[C@@](O)(COc1ccc(C#N)cc1-c1ccc(OC(F)(F)F)cc1)c1ccc(C#N)cc1	cell-free assay		competition with immobilised ligand	1 µM	remaining binding	94%
O=c1[nH]c2ccccc2n1C1CCN(Cc2ccc(-c3[nH]c4cc5ncnc5cc4nc3-c3ccccc3)cc2)CC1	cell-free assay			0.5 µM	remaining signal	100%
COc1ncccc1-c1cnn2ccc(N3CCN(C(=O)OC(C)C)CC3)nc12	binding		competition with immobilised ligand	1 µM	remaining binding	85%
Cn1cc(-c2cc(F)cc(N3CCn4c(cc5c4CCCC5)C3=O)c2CO)cc(Nc2ccc(N3CCN(C4COC4)CC3)cn2)c1=O	enzyme activity	inhibitor		0.1 µM	inhibition	6%
